Laboratory results reported in ChEMBL document CHEMBL1139384, “First Cdc7 kinase inhibitors: pyrrolopyridinones as potent and orally active antitumor agents. 2. Lead discovery” (J Med Chem, 2009).
pIC50: −log10 of the molar value. The source made the active and inactive calls. No cut-off for these calls is given here.

Experiments:
[1] = biological target: Mast/stem cell growth factor receptor Kit (Homo sapiens, UniProt P10721); test: Inhibition of KIT
[2] = biological target: Serine/threonine-protein kinase Nek6 (Homo sapiens, UniProt Q9HC98); test: Inhibition of NEK6
[3] = biological target: Serine/threonine-protein kinase PAK 4 (Homo sapiens, UniProt O96013); test: Inhibition of PAK4
[4] = biological target: cAMP-dependent protein kinase catalytic subunit alpha (Homo sapiens, UniProt P17612); test: Inhibition of PKAalpha
[5] = biological target: Serine/threonine-protein kinase 26 (Homo sapiens, UniProt Q9P289); test: Inhibition of MST4
[6] = AUC (0 to infinity) in nu/nu mouse at 10 mg/kg, iv administered as single dose; format: ADME, organism-based; set-up: dose 10 mg/kg, route intravenous, time infinity; settings: plasma
In short: (§1)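 Single iv or oral dose in 5% dextrose to overnight-fasted animals. Nu/Nu mice: males, 3 per route, saphenous bleeds to 24 h. Han-Wistar rats: males, 3 per route, jugular bleeds to 24 h. Beagle dogs: 2 per sex, iv and po crossover 2 weeks apart, jugular bleeds to 48 h. Plasma by LC/MS/MS; noncompartmental parameters, AUC by linear trapezoid with extrapolation.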

[7] = Clearance in nu/nu mouse at 10 mg/kg, iv administered as single dose; format: ADME, organism-based; set-up: dose 10 mg/kg, route intravenous; settings: in vivo; in short: as §1
[8] = Half life in nu/nu mouse at 10 mg/kg, iv administered as single dose; format: ADME, organism-based; set-up: dose 10 mg/kg, route intravenous; settings: in vivo; in short: as §1
[9] = Tmax in nu/nu mouse at 10 mg/kg, po administered as single dose; format: ADME, organism-based; set-up: dose 10 mg/kg, route oral; settings: in vivo
In short: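 Overnight-fasted male Nu/Nu mice got a single 10 mg/kg dose in 5% dextrose, iv or po, three mice per route. Saphenous blood was drawn at 0.083 (iv) or 0.25 (po), 0.5, 1, 6 and 24 h. Plasma was assayed by LC/MS/MS and analysed noncompartmentally. Tmax is the observed peak time, Vss = CL·MRT, and F is the ratio of dose-normalized AUC∞ po/iv.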

[10] = AUC (0 to infinity) in nu/nu mouse at 10 mg/kg, po administered as single dose; format: ADME, organism-based; set-up: time infinity, dose 10 mg/kg, route oral; settings: plasma; in short: as §1
Rattus norvegicus [11] = test: AUC (0 to infinity) in Wistar rat at 10 mg/kg, iv administered as single dose; format: ADME, organism-based, Plasma; set-up: time infinity, dose 10 mg/kg, route intravenous; settings: in vivo; in short: as §1
[12] = Volume of distribution at steady state in Wistar rat at 10 mg/kg, iv administered as single dose; format: ADME, organism-based; set-up: dose 10 mg/kg, route intravenous; settings: in vivo, read-out: Vdss
In short: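 Overnight-fasted male Han-Wistar rats got a single 10 mg/kg iv dose in 5% dextrose, three per leg. Jugular blood was drawn from 0.083 to 24 h. Urine was collected over 0–6 and 6–24 h. Plasma and urine were assayed by LC/MS/MS and analysed noncompartmentally. Vss = CL·MRT.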

[13] = Cmax in Beagle dog at 5 mg/kg, iv administered as single dose; format: ADME, organism-based, Canis lupus familiaris; set-up: dose 5 mg/kg, route intravenous; settings: in vivo; in short: as §1
[14] = Half life in Beagle dog at 5 mg/kg, iv administered as single dose; format: ADME, organism-based, Canis lupus familiaris; set-up: dose 5 mg/kg, route intravenous; settings: in vivo; in short: as §1
COLO 205 = test: Antiproliferative activity against human COLO205 cells after 72 hrs by luciferase based assay; format: functional, cell-based; settings: COLO 205, 72 h
L-363 = test: Antiproliferative activity against human L363 cells after 72 hrs by luciferase based assay; format: functional, cell-based; settings: L-363, 72 h
In short: (§2)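 Cells seeded at 2500–5000/well in complete medium (RPMI1640, McCoy's or DMEM with 10% FCS, by line); compound added after 24 h, 72 h at 37 °C, 5% CO2.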

SW48 = test: Antiproliferative activity against human SW48 cells after 72 hrs by luciferase based assay; format: functional, cell-based; settings: SW48, 72 h; in short: as §2
HeLa [15] = test: Inhibition of DNA synthesis in human HeLa cells at 3 uM assessed as bromodeoxyuridine incorporation after 24 hrs; format: functional; set-up: scale not given: the % may be the effect or the level left
In short: (§3)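 Logarithmically growing HeLa cells exposed to 3 µM for set times, labelled with 50 µM BrdU, fixed in 70% ethanol. DNA content by propidium iodide with RNase A, 30 min at 37 °C; BrdU by FITC anti-BrdU after 2N HCl denaturation; percent positive cells by FACS.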

HeLa [16] = test: Cell cycle arrest in human HeLa cells assessed as accumulation at G1/S phase at 3 uM by fluorescence activated cell sorting; format: functional, cell-based; in short: as §3
[17] = biological target: Cell division cycle 7-related protein kinase (Homo sapiens, UniProt O00311); test: Inhibition of human Cdc7 in human A2780 cells assessed as inhibition of Ser53 phosphorylation of Mcm2 protein at 3 uM up to 24 hrs; format: cell-based
In short: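 Time course in A2780 cells held at 3 µM for up to 24 h. Extracts were made in 50 mmol/L Tris-HCl pH 6.8, 1% SDS, 1 mmol/L DTT with 10 s sonication, loaded at 15 µg per lane, and immunoblotted with antiphosphopeptide antibodies to MCM2 Ser40 and Ser53. Cleaved caspase 3 was also probed.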

Cytochrome P450 2C19 = Cytochrome P450 2C19 (Homo sapiens, UniProt P33261); test: Inhibition of human CYP2C19; format: ADME
Cytochrome P450 3A4 = Cytochrome P450 3A4 (Homo sapiens, UniProt P08684); test: Inhibition of human CYP3A4; format: ADME
A2780 = test: Antitumor activity against human A2780 cells xenografted in CDI nu/nu mouse assessed as tumor growth inhibition at 60 mg/kg, po administered for 10 days; format: functional; settings: A2780, 240 h, read-out: TGI
Rattus norvegicus [18] = test: Antitumor activity against DMBA-induced mammary carcinoma in CD OFA rat assessed as duration of tumor stabilization maintenance at 20 mg/kg, po administered for 10 days; format: functional
In short: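 DMBA tumors induced in female CD OFA rats by single intragastric 20 mg DMBA in sesame oil; after about 50 days, rats with a mammary tumor of at least 1 cm given 20 mg/kg orally twice daily for 10 days in glucose solution, or vehicle; 10 per group; tumor volume by Vernier calipers.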

Mus musculus = test: Inhibition of human Cdc7 in human A2780 cells xenografted in CDI nu/nu mouse assessed as inhibition of Ser40 phosphorylation of Mcm2 protein at 60 mg/kg, po first dose administered at 6 hrs and second dose 3 hrs after first dose by Western blot; format: functional, organism-based; set-up: dose 60 mg/kg
In short: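 Mice bearing A2780 xenografts given two oral doses of 60 mg/kg, the second 3 h after the first, over 6 h, or vehicle. Explanted tumors blotted for Mcm2 phospho-Ser40 and phospho-Ser53, with total MCM2 and tubulin as loading controls.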

[19] = Inhibition of Cdk1b
[20] = biological target: Serine/threonine-protein kinase PLK1 (Homo sapiens, UniProt P53350)
[21] = Half life in Wistar rat at 20 mg/kg, po administered as single dose; settings: in vivo
Rattus norvegicus [22] = test: AUC (0 to infinity) in Wistar rat at 20 mg/kg, po administered as single dose; settings: in vivo
Rattus norvegicus [23] = test: Oral bioavailability in Wistar rat at 20 mg/kg, po administered as single dose; settings: in vivo

Sequence of Serine/threonine-protein kinase 26 (Q9P289 whole entry): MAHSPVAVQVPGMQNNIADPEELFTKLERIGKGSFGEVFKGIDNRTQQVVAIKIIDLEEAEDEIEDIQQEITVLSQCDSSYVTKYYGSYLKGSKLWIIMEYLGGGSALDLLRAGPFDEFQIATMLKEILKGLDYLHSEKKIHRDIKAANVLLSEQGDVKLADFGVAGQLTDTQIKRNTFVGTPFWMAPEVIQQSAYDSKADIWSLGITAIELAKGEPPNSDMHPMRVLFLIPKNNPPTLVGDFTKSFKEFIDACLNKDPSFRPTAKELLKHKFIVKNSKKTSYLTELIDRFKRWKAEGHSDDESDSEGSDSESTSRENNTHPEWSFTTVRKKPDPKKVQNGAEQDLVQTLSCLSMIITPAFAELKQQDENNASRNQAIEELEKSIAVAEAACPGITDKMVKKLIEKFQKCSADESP
Sequence of Cell division cycle 7-related protein kinase (O00311 whole entry, looked up): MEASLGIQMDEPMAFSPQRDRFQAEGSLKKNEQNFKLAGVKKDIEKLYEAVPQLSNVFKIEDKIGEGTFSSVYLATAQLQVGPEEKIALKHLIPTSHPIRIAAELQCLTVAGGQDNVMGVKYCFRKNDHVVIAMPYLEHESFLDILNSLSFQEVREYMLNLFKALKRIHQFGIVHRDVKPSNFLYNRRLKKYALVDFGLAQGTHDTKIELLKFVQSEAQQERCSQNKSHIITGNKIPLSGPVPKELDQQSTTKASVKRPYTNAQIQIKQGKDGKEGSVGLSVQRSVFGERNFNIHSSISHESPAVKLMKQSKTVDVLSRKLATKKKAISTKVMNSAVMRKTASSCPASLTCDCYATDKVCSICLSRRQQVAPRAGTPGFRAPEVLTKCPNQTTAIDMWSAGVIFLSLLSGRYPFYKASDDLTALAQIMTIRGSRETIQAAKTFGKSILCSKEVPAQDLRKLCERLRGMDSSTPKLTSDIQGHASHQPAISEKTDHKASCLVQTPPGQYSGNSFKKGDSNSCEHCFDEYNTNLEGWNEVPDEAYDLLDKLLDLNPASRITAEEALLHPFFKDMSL
Sequence of Mast/stem cell growth factor receptor Kit (P10721 whole entry): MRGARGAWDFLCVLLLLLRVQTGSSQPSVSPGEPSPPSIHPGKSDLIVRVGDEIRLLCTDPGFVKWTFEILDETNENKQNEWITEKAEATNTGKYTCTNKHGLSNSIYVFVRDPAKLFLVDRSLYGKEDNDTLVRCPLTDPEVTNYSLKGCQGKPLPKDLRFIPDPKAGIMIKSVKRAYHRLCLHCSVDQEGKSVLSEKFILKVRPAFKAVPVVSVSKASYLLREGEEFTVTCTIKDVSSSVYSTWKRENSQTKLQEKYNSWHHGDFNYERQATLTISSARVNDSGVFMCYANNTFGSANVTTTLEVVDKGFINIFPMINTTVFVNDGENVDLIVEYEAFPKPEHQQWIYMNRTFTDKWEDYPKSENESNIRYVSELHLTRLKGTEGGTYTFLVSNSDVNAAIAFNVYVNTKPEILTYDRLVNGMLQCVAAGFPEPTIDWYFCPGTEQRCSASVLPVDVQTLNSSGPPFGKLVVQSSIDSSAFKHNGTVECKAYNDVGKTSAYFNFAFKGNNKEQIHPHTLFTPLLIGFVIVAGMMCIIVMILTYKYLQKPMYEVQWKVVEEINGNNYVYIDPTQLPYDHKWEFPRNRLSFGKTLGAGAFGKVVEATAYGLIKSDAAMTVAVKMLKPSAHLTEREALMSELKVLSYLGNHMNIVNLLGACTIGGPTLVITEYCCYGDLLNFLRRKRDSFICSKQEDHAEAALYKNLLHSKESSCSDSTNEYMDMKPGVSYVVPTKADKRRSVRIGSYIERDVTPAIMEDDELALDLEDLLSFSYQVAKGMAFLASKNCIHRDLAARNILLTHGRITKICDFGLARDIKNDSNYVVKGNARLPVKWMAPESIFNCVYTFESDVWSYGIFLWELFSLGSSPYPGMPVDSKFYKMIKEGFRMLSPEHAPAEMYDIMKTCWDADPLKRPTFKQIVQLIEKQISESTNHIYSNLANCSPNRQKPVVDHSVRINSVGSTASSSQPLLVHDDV
Sequence of Cytochrome P450 3A4 (P08684 whole entry): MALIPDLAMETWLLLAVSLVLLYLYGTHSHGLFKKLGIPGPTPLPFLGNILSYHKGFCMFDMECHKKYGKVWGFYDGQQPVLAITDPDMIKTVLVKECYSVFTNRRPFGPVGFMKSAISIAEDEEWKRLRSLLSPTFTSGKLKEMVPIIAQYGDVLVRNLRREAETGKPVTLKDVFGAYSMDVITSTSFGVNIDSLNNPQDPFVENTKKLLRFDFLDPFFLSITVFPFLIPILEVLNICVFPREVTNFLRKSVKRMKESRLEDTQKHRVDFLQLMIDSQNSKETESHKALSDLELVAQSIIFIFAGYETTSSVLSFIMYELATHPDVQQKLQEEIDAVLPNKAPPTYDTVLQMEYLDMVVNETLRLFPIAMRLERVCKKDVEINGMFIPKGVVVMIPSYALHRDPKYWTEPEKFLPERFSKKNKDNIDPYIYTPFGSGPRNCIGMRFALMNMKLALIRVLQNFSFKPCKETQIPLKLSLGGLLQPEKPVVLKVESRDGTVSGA
Sequence of Serine/threonine-protein kinase Nek6 (Q9HC98 whole entry): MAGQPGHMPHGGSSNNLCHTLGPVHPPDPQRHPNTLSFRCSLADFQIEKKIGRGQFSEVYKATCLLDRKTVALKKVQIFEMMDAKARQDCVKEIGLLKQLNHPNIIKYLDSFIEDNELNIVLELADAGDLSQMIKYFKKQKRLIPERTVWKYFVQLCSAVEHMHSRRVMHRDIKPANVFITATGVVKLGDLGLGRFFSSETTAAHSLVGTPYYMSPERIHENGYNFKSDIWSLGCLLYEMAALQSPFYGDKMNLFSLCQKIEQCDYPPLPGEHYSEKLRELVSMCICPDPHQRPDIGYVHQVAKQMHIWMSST
Sequence of Cytochrome P450 2C19 (P33261 whole entry): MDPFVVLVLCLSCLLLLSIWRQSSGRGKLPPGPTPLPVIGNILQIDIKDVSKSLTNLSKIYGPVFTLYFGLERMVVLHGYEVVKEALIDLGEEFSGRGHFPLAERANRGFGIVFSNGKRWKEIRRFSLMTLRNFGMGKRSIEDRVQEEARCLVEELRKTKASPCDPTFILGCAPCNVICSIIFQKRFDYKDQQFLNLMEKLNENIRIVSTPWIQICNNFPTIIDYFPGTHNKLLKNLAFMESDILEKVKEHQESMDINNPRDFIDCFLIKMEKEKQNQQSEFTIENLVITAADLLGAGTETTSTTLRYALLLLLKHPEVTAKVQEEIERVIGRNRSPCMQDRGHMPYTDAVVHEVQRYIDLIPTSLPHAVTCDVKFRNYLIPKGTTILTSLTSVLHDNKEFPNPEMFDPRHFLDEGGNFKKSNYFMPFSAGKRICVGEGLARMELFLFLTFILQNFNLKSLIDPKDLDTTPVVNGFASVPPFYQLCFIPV
Sequence of Serine/threonine-protein kinase PAK 4 (O96013 whole entry): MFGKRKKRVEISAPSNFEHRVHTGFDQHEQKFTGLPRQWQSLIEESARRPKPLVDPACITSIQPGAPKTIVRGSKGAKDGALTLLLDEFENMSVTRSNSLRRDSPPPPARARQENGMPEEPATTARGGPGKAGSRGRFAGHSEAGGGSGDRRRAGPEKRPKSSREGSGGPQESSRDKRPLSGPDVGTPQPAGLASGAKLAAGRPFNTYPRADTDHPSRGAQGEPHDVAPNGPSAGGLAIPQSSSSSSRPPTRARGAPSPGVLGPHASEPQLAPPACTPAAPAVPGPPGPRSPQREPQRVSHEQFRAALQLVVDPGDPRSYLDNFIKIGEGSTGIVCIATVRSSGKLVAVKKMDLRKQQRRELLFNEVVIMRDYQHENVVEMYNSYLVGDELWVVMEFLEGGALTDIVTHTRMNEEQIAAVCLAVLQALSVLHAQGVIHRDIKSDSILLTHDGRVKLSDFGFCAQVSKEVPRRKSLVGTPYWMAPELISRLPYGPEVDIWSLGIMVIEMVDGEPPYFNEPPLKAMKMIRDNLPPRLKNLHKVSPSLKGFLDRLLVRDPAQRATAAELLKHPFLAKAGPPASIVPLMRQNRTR
Sequence of Serine/threonine-protein kinase PLK1 (P53350 whole entry): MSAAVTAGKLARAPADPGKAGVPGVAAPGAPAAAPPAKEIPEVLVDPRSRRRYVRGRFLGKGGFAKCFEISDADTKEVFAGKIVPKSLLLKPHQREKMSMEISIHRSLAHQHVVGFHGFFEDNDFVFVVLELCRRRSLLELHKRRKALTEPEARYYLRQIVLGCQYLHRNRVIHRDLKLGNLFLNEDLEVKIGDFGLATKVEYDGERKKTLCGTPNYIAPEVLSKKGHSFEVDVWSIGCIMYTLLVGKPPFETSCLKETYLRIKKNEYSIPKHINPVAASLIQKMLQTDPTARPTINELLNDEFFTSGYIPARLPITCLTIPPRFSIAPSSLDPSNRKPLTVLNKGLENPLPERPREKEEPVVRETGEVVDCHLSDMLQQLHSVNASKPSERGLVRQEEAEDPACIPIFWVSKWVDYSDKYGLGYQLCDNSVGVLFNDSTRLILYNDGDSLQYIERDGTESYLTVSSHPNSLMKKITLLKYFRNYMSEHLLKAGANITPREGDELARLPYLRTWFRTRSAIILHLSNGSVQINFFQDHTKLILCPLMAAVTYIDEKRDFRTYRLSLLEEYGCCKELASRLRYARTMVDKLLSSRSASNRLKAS

Compound Nc1nccc(-c2cc3c([nH]2)[C@@H](CCF)CNC3=O)n1 has a pIC50 [1] of less than 5.40, a pIC50 [2] of less than 5.40 and a pIC50 [3] of less than 5.40. The pIC50 [4] was less than 5.40, the pIC50 [5] was less than 5.40 and the AUC(0-inf) [6] was 9.5 µM·h. It also gave a clearance [7] of 61.7 mL/min/kg, a half-life [8] of 60 min and a Tmax [9] of 30 min. It also gave an AUC(0-inf) [10] of 5 µM·h, an AUC (Rattus norvegicus [11]) of 19.9 µM·h and a Vd [12] of 2.1 L/kg. It also gave a Cmax [13] of 8.9 µM, a half-life [14] of 36 min and a pIC50 (COLO 205) of 6.30. The pIC50 (L-363) was 5.89, the pIC50 (SW48) was 6.05 and the Activity (HeLa [15]) was 3%. The Activity (HeLa [16]) was “Active”, the Activity [17] was “Active” and the Activity (Cytochrome P450 2C19) was “Not Active”. The Activity (Cytochrome P450 3A4) was “Not Active”, the inhibition in vivo at 60 mg/kg (A2780) was 68% and the Activity (Rattus norvegicus [18]) was 35 days. The Activity (Mus musculus) was “Active”, the pIC50 [19] was 7.52 and the pIC50 [20] was 6.24. For the same compound, the half-life [21] was 372 min, the AUC (Rattus norvegicus [22]) was 18.9 µM·h and the F (Rattus norvegicus [23]) was 33%.
